Reference: ChEMBL document CHEMBL5058577, “EUbOPEN Chemogenomics Library 2 (Multiplex)” (2022)

Test system: Fibroblast
Experiment: Multiplex assay against human fibroblast
Assay type: toxicity, cell-based
How it was run: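 Per cents of healthy-nucleus cells form the tubulin, mitochondrial-mass and membrane-permeability phenotype values. Live cells were stained at seeding with Hoechst33342, BioTracker Green Microtubule Cytoskeleton Dye, MitoTracker Red and Annexin V Alexa Fluor 680. After compound addition they were imaged on a CQ1 microscope at 37°C and 5% CO2, and CellPathfinder machine-learning gating split them into Hoechst high-intensity objects or normal cells, normal cells into healthy, pyknosed or fragmented nuclei, and pyknosed cells into mitotic or apoptotic.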

[1] = 12 h, 1 µM, compound concentration 1 uM, replicate 1
[2] = 12 h, 1 µM, compound concentration 1 uM, replicate 2
[3] = 12 h, 10 µM, compound concentration 10 uM, replicate 1
[4] = 12 h, 10 µM, compound concentration 10 uM, replicate 2
[5] = 24 h, 1 µM, compound concentration 1 uM, replicate 1
[6] = 24 h, 1 µM, compound concentration 1 uM, replicate 2
[7] = 24 h, 10 µM, compound concentration 10 uM, replicate 1
[8] = 24 h, 10 µM, compound concentration 10 uM, replicate 2
[9] = 48 h, 1 µM, compound concentration 1 uM, replicate 1
[10] = 48 h, 1 µM, compound concentration 1 uM, replicate 2
[11] = 48 h, 10 µM, compound concentration 10 uM, replicate 1
[12] = 48 h, 10 µM, compound concentration 10 uM, replicate 2

COc1cc(C(=O)N2CC[C@@H](O)[C@@H](N)C2)cc2nc(-c3cc4ccccc4n3CC3CC3)n(C)c12.Cl
Population Apoptotic (%) [1]: 21%
Population Fragmented Nuclei (%) [1]: 25%
Population Healthy Nuclei (%) [1]: 62%
Population Hoechst High Intensity Objects (%) [1]: 2%
Population Membrane Permeable-Phenotype (%) [1]: 0%
Population Mitochondria Different-Phenotype (%) [1]: 4%
Population Mitotic Cells (%) [1]: 78%
Population Normal (%) [1]: 97%
Population Pyknosed Nuclei (%) [1]: 12%
Population Tubulin-Different-Phenotype (%) [1]: 55%
Total Cell Count [1]: 160
Population Apoptotic (%) [2]: 48%
Population Fragmented Nuclei (%) [2]: 24%
Population Healthy Nuclei (%) [2]: 44%
Population Hoechst High Intensity Objects (%) [2]: 3%
Population Membrane Permeable-Phenotype (%) [2]: 10%
Population Mitochondria Different-Phenotype (%) [2]: 14%
Population Mitotic Cells (%) [2]: 51%
Population Normal (%) [2]: 96%
Population Pyknosed Nuclei (%) [2]: 31%
Population Tubulin-Different-Phenotype (%) [2]: 69%
Total Cell Count [2]: 130
Population Apoptotic (%) [3]: 60%
Population Fragmented Nuclei (%) [3]: 22%
Population Healthy Nuclei (%) [3]: 57%
Population Hoechst High Intensity Objects (%) [3]: 6%
Population Membrane Permeable-Phenotype (%) [3]: 0%
Population Mitochondria Different-Phenotype (%) [3]: 34%
Population Mitotic Cells (%) [3]: 40%
Population Normal (%) [3]: 93%
Population Pyknosed Nuclei (%) [3]: 19%
Population Tubulin-Different-Phenotype (%) [3]: 97%
Total Cell Count [3]: 271
Population Apoptotic (%) [4]: 48%
Population Fragmented Nuclei (%) [4]: 30%
Population Healthy Nuclei (%) [4]: 44%
Population Hoechst High Intensity Objects (%) [4]: 10%
Population Membrane Permeable-Phenotype (%) [4]: 2%
Population Mitochondria Different-Phenotype (%) [4]: 25%
Population Mitotic Cells (%) [4]: 51%
Population Normal (%) [4]: 89%
Population Pyknosed Nuclei (%) [4]: 25%
Population Tubulin-Different-Phenotype (%) [4]: 92%
Total Cell Count [4]: 179
Population Apoptotic (%) [5]: 55%
Population Fragmented Nuclei (%) [5]: 24%
Population Healthy Nuclei (%) [5]: 62%
Population Hoechst High Intensity Objects (%) [5]: 3%
Population Membrane Permeable-Phenotype (%) [5]: 0%
Population Mitochondria Different-Phenotype (%) [5]: 5%
Population Mitotic Cells (%) [5]: 45%
Population Normal (%) [5]: 96%
Population Pyknosed Nuclei (%) [5]: 13%
Population Tubulin-Different-Phenotype (%) [5]: 51%
Total Cell Count [5]: 158
Population Apoptotic (%) [6]: 60%
Population Fragmented Nuclei (%) [6]: 31%
Population Healthy Nuclei (%) [6]: 36%
Population Hoechst High Intensity Objects (%) [6]: 4%
Population Membrane Permeable-Phenotype (%) [6]: 4%
Population Mitochondria Different-Phenotype (%) [6]: 20%
Population Mitotic Cells (%) [6]: 39%
Population Normal (%) [6]: 95%
Population Pyknosed Nuclei (%) [6]: 31%
Population Tubulin-Different-Phenotype (%) [6]: 79%
Total Cell Count [6]: 125
Population Apoptotic (%) [7]: 73%
Population Fragmented Nuclei (%) [7]: 15%
Population Healthy Nuclei (%) [7]: 68%
Population Hoechst High Intensity Objects (%) [7]: 7%
Population Membrane Permeable-Phenotype (%) [7]: 0%
Population Mitochondria Different-Phenotype (%) [7]: 55%
Population Mitotic Cells (%) [7]: 26%
Population Normal (%) [7]: 92%
Population Pyknosed Nuclei (%) [7]: 16%
Population Tubulin-Different-Phenotype (%) [7]: 94%
Total Cell Count [7]: 274
Population Apoptotic (%) [8]: 62%
Population Fragmented Nuclei (%) [8]: 27%
Population Healthy Nuclei (%) [8]: 54%
Population Hoechst High Intensity Objects (%) [8]: 5%
Population Membrane Permeable-Phenotype (%) [8]: 3%
Population Mitochondria Different-Phenotype (%) [8]: 41%
Population Mitotic Cells (%) [8]: 37%
Population Normal (%) [8]: 94%
Population Pyknosed Nuclei (%) [8]: 17%
Population Tubulin-Different-Phenotype (%) [8]: 92%
Total Cell Count [8]: 174
Population Apoptotic (%) [9]: 80%
Population Fragmented Nuclei (%) [9]: 22%
Population Healthy Nuclei (%) [9]: 67%
Population Hoechst High Intensity Objects (%) [9]: 6%
Population Membrane Permeable-Phenotype (%) [9]: 0%
Population Mitochondria Different-Phenotype (%) [9]: 8%
Population Mitotic Cells (%) [9]: 20%
Population Normal (%) [9]: 93%
Population Pyknosed Nuclei (%) [9]: 10%
Population Tubulin-Different-Phenotype (%) [9]: 44%
Total Cell Count [9]: 161
Population Apoptotic (%) [10]: 64%
Population Fragmented Nuclei (%) [10]: 38%
Population Healthy Nuclei (%) [10]: 41%
Population Hoechst High Intensity Objects (%) [10]: 1%
Population Membrane Permeable-Phenotype (%) [10]: 3%
Population Mitochondria Different-Phenotype (%) [10]: 16%
Population Mitotic Cells (%) [10]: 35%
Population Normal (%) [10]: 98%
Population Pyknosed Nuclei (%) [10]: 20%
Population Tubulin-Different-Phenotype (%) [10]: 80%
Total Cell Count [10]: 153
Population Apoptotic (%) [11]: 86%
Population Fragmented Nuclei (%) [11]: 20%
Population Healthy Nuclei (%) [11]: 64%
Population Hoechst High Intensity Objects (%) [11]: 8%
Population Membrane Permeable-Phenotype (%) [11]: 0%
Population Mitochondria Different-Phenotype (%) [11]: 62%
Population Mitotic Cells (%) [11]: 13%
Population Normal (%) [11]: 91%
Population Pyknosed Nuclei (%) [11]: 15%
Population Tubulin-Different-Phenotype (%) [11]: 94%
Total Cell Count [11]: 256
Population Fragmented Nuclei (%) [12]: 32%
Population Healthy Nuclei (%) [12]: 55%
Population Hoechst High Intensity Objects (%) [12]: 4%
Population Mitochondria Different-Phenotype (%) [12]: 36%
Population Normal (%) [12]: 95%
Population Pyknosed Nuclei (%) [12]: 11%
Total Cell Count [12]: 193
